Reference: ChEMBL document CHEMBL4382236, “Synthesis and biological evaluation of thielocin B1 analogues as protein-protein interaction inhibitors of PAC3 homodimer” (Bioorg Med Chem, 2018)

Key:
[1] = molecular target: T1, PAC1-PAC2 complex (Homo sapiens) (UniProt O95456+Q969U7); assay: (§1) Inhibition of N-terminal mKG-labeled PAC1/C-terminal mKG-labeled PAC2 (unknown origin) protein-protein interaction at 0.1 uM preincubated for 1 hr with protein followed by another protein addition and measured after 17 hrs by fluorescence based protein-fragment complementation assay relative to control; format: protein-complex assay
Summary of the method: (§2)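 In vitro protein-fragment complementation assay. Compounds were added as DMSO solutions at 10, 1 or 0.1 μM. The decrease in fluorescence intensity was converted to percent inhibition.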

[2] = molecular target: T2, Proteasome assembly chaperone 3 (Homo sapiens) (UniProt Q9BT73); assay: as §1, with “PAC3/C-terminal” for “PAC1/C-terminal”, “PAC3 homodimer” for “PAC2”; summary of the method: as §2
T2 sequence (whole entry): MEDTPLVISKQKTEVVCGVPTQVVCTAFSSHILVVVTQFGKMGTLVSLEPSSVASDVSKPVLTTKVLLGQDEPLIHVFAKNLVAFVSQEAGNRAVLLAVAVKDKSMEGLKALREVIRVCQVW

[3] = molecular target: T2, Proteasome assembly chaperone 3 (Homo sapiens); assay: as §1, with “PAC3/C-terminal” for “PAC1/C-terminal”, “PAC3 homodimer” for “PAC2”, “10” for “0.1”; summary of the method: as §2
[4] = molecular target: T2, Proteasome assembly chaperone 3 (Homo sapiens); assay: as §1, with “PAC3/C-terminal” for “PAC1/C-terminal”, “PAC3 homodimer” for “PAC2”, “1” for “0.1”; summary of the method: as §2
[5] = molecular target: T1, PAC1-PAC2 complex (Homo sapiens); assay: as §1, with “10” for “0.1”; format: protein-complex assay; summary of the method: as §2
[6] = molecular target: T1, PAC1-PAC2 complex (Homo sapiens); assay: as §1, with “1” for “0.1”; format: protein-complex assay; summary of the method: as §2
[7] = molecular target: T3, Proteasome assembly chaperone 3 (Homo sapiens, UniProt Q9BT73); assay: Inhibition of PAC3 homodimer (unknown origin) protein-protein interaction
T3 sequence (Q9BT73 whole entry): T2 sequence (whole entry)

PAC1-PAC2 complex = molecular target: T4, PAC1-PAC2 complex (Homo sapiens, UniProt O95456+Q969U7); assay: Inhibition of PAC1/PAC2 heterodimer (unknown origin) protein-protein interaction; format: protein-complex assay
T4 sequence (O95456 whole entry): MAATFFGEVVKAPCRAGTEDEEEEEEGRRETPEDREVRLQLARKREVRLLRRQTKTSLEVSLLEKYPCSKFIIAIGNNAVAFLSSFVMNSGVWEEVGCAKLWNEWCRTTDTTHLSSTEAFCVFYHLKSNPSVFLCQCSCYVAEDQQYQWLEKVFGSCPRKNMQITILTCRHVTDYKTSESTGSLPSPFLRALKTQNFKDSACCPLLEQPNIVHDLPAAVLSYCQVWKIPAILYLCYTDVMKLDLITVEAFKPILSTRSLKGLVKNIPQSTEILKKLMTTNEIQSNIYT
T4 sequence (Q969U7 whole entry): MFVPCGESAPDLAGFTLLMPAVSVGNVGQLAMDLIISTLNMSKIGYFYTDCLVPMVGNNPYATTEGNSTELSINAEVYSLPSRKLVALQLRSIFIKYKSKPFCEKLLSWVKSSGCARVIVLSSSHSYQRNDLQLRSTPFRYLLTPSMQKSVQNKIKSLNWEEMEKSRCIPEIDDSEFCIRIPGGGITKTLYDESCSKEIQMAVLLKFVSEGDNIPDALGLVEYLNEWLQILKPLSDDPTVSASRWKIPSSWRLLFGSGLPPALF

Structure (SMILES) | inhibition [1] | inhibition [2] | inhibition [3] | inhibition [4] | inhibition [5] | inhibition [6] | IC50 [7] | IC50 (PAC1-PAC2 complex)
COc1c(C)c(OC(=O)c2c(C)c(C)c(OCc3cccc(COc4c(C)c(C)c(C(=O)Oc5c(C)c(C)c(C(=O)O)c(OC)c5C)c(OC)c4C)n3)c(C)c2OC)c(C)c(C)c1C(=O)O | 9% | 18% | 88% | 43% | 40% | 5% | – | –
COCOC(=O)c1c(C)c(C)c(OC(=O)c2c(C)c(C)c(OC(=O)c3c(C)c(C(=O)Oc4c(C)c(C)c(C(=O)Oc5c(C)c(C)c(C(=O)OCOC)c(OC)c5C)c(OC)c4C)c(OC)c(C)c3OC)c(C)c2OC)c(C)c1OC | 3% | 12% | 2% | 5% | 1% | 0% | – | –
COc1c(C)c(OC(=O)c2c(C)c(C)c(OC[C@@H]3OC(=O)O[C@H]3COc3c(C)c(C)c(C(=O)Oc4c(C)c(C)c(C(=O)O)c(OC)c4C)c(OC)c3C)c(C)c2OC)c(C)c(C)c1C(=O)O | 15% | 2% | 41% | 5% | 49% | 17% | – | –
COc1c(C)c(OC(=O)c2c(C)c(C)c(OC(=O)c3c(C)c(C(=O)Oc4c(C)c(C)c(C(=O)Oc5c(C)c(C)c(C(=O)O)c(OC)c5C)c(OC)c4C)c(OC)c(C)c3OC)c(C)c2OC)c(C)c(C)c1C(=O)O | 9% | 29% | 85% | 49% | 38% | 2% | – | –
COc1c(C)c(OC(=O)c2c(C)c(C)c(OCc3cccc(COc4c(C)c(C)c(C(=O)Oc5c(C)c(C)c(C(=O)O)c(OC)c5C)c(OC)c4C)c3Br)c(C)c2OC)c(C)c(C)c1C(=O)O | 3% | 26% | 86% | 38% | 57% | 5% | – | –
COc1c(C)c(OC(=O)c2ccc(Oc3cccc(C(=O)Oc4c(C)c(C)c(C(=O)Oc5c(C)c(C)c(C(=O)O)c(OC)c5C)c(OC)c4C)c3C)c(C)c2)c(C)c(C)c1C(=O)O | 1% | 19% | 99% | 34% | 89% | 31% | – | –
COc1c(C)c(OC(=O)c2c(C)c(C)c(OC(=O)c3c(C)cc(O)c(Cc4c(C)c(C(=O)Oc5c(C)c(C)c(C(=O)Oc6c(C)c(C)c(C(=O)O)c(OC)c6C)c(OC)c5C)c(O)c(C)c4O)c3O)c(C)c2OC)c(C)c(C)c1C(=O)O | – | – | – | – | – | – | > 250 µM | –
COc1c(C)c(OC(=O)c2c(C)c(C)c(OC(=O)c3c(C)c(C(=O)Oc4c(C)c(C)c(C(=O)Oc5c(C)c(C)c(C(=O)O)c(OC)c5C)c(OC)c4C)c(O)c(C)c3O)c(C)c2OC)c(C)c(C)c1C(=O)O | 21% | 4% | 94% | 17% | 69% | 23% | – | –
COCOC(=O)c1c(C)c(C)c(OC(=O)c2c(C)c(C)c(OCc3cccc(COc4c(C)c(C)c(C(=O)Oc5c(C)c(C)c(C(=O)OCOC)c(OC)c5C)c(OC)c4C)c3Br)c(C)c2OC)c(C)c1OC | 3% | 0% | 0% | 0% | 6% | 0% | – | –
COc1c(C)c(OC(=O)c2c(C)c(C)c(OC(=O)c3c(C)c(Oc4c(C)c(C)c(C(=O)Oc5c(C)c(C)c(C(=O)O)c(OC)c5C)c(OC)c4C)c(O)c(C)c3O)c(C)c2OC)c(C)c(C)c1C(=O)O | 9% | 85% | – | 94% | – | 9% | 0.02 µM | > 250 µM
COc1c(C)c(OC(=O)c2c(C)c(C)c(OC(=O)C3=C(C)[C@@](C)(O)[C@@]4(O)Oc5c(C)c(OC)c(C(=O)Oc6c(C)c(C)c(C(=O)O)c(OC)c6C)c(C)c5C[C@@]4(C)C3=O)c(C)c2OC)c(C)c(C)c1C(=O)O | – | – | – | – | – | – | > 250 µM | –

Results, then the compound that gave them:

inhibition [1] | inhibition [2] | inhibition [3] | inhibition [4] | inhibition [5] | inhibition [6] | IC50 [7] | IC50 (PAC1-PAC2 complex) | Structure (SMILES)
9% | 7% | 99% | 37% | 98% | 35% | – | – | COc1c(C)c(OC(=O)c2ccc(Oc3cccc(C(=O)Oc4c(C)c(C)c(C(=O)Oc5c(C)c(C)c(C(=O)O)c(OC)c5C)c(OC)c4C)c3)cc2)c(C)c(C)c1C(=O)O
5% | 7% | 94% | 30% | 68% | 16% | – | – | COc1c(C)c(OC(=O)c2c(C)c(C)c(OC/C=C/COc3c(C)c(C)c(C(=O)Oc4c(C)c(C)c(C(=O)O)c(OC)c4C)c(OC)c3C)c(C)c2OC)c(C)c(C)c1C(=O)O
5% | 0% | 53% | 17% | 39% | 17% | – | – | COc1c(C)c(OC(=O)c2c(C)c(C)c(OC[C@H](O)[C@@H](O)COc3c(C)c(C)c(C(=O)Oc4c(C)c(C)c(C(=O)O)c(OC)c4C)c(OC)c3C)c(C)c2OC)c(C)c(C)c1C(=O)O
15% | 4% | 98% | 40% | 91% | 37% | – | – | COc1c(C)c(OC(=O)c2ccc(Oc3cccc(C(=O)Oc4c(C)c(C)c(C(=O)Oc5c(C)c(C)c(C(=O)O)c(OC)c5C)c(OC)c4C)c3C)cc2)c(C)c(C)c1C(=O)O
3% | 11% | 21% | 9% | 11% | 0% | – | – | COc1c(C)c(O)c(C)c(C)c1C(=O)Oc1c(C)c(C)c(C(=O)O)c(OC)c1C
5% | 0% | 34% | 9% | 28% | 16% | – | – | COc1c(C)c(OC(=O)c2c(C)c(C)c(OC(=O)CCC(=O)Oc3c(C)c(C)c(C(=O)Oc4c(C)c(C)c(C(=O)O)c(OC)c4C)c(OC)c3C)c(C)c2OC)c(C)c(C)c1C(=O)O
